Most compounds without a hit are left out; they make up all but 3.2% or so of the library.
Hck-Nef inh: human Hck-Nef kinase inhibition. P08631. Recombinant Hck-YEEI plus Nef, Z-Lyte FRET kinase assay. inhibition, % at 20 µM. 220,000 compounds, 0.68% hits. AID 463187;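 active = Hck-Nef kinase inhibition above about 50%, limit read from the data; inactive = inhibition below that limit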;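 note: 0% = DMSO with Hck plus Nef and 100% = Hck alone without Nef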
Mcl1 Bid PPI: Mcl-1/Bid interaction inhibition; Q07820; TR-FRET Mcl-1/Bid-Dy647 peptide binding, 1536-well; inhibition, % at 21.7 µM; 220,000 compounds, 0.97% hits; AID 1021;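 active = compounds that cut the binding signal by more than half at the single screening dose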;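 note: His-tagged Mcl-1 with europium anti-His antibody binding Bid BH3 peptide; 0% = Mcl-1 plus peptide wells and 100% = peptide-only wells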
Target sequence (Q07820 whole entry, looked up): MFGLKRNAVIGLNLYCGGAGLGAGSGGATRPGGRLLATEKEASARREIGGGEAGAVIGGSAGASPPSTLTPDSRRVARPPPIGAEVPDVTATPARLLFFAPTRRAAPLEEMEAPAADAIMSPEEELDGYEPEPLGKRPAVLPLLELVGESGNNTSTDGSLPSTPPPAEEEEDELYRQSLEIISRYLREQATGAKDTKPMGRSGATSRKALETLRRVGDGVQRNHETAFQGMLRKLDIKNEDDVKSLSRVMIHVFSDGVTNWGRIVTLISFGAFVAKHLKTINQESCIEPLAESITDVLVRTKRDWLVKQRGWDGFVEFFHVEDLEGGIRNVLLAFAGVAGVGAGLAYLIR
14-3-3 Bad PPI: disrupts binding of bovine 14-3-3 zeta to phospho-Bad peptide | TR-FRET 14-3-3zeta/Dy647-pBad peptide displacement, 1 h | inhibition, % at 21.7 µM | 220,000 compounds, 0.71% hits | AID 781;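 active = inhibition above about 70%, limit read from the data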;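 note: 0% = full 14-3-3 plus peptide FRET controls and 100% = background without 14-3-3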
Target sequence (P63103 whole entry, looked up): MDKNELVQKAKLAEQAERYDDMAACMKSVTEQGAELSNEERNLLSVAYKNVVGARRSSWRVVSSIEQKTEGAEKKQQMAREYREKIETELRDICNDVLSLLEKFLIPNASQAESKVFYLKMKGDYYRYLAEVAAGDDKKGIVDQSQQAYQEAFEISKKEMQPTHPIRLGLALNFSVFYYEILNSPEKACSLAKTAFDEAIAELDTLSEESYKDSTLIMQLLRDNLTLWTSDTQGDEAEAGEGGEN
Mcl1 Noxa PPI: Mcl-1/Noxa interaction inhibition | TR-FRET Mcl-1/Noxa peptide binding, 2 h | 220,000 compounds, 1.5% hits | Q07820 | inhibition, % at 21.7 µM;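 active = compounds that cut the protein-peptide binding signal by more than 50% relative to plate controls in a single-dose test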;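 note: His-tagged Mcl-1 with rhodamine Noxa BH3 peptide and terbium anti-His antibody; 0% = Mcl-1 plus Noxa peptide wells and 100% = peptide-only wells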
Bim-Mcl-1: human Bim-Mcl-1 interaction inhibition | 190,000 compounds, 0.1% hits | Q07820 | inhibition, % at 10 µM | Bead-based flow cytometry, Bim peptide-Mcl-1 binding; in the data active = inhibition above about 40%;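 note: 0% = no compound tracer wells and 100% = peptide blocker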
Biofilm kill mix: mixtures killing C. albicans biofilm. C. albicans biofilm persisters + clotrimazole, fluorescence viability; primary screen in compound mixtures of four per well. inhibition, % at 7.6 µM. 120,000 compounds, 0.02% hits. AID 1242;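 active = inhibition above 30.3% in the primary screen of four-compound pools, then above 30% when the compound was retested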;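 note: compounds exposed to preformed 24 h biofilms for 48 h; 0% = untreated biofilm control and 100% = clotrimazole plus chlorhexidine kill blank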
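Test system: C. albicans CAF4-2 wild-type biofilms; buffer or medium: RPMI/MOPS medium, pH 7.0; schedule: 24 h biofilm formation, then 48 h compound exposure, 37 °C; detection: Alamar Blue fluorescence; measure: percent inhibition of biofilm viability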
Hck Nef conf: confirmation of Hck-Nef kinase inhibitors. AID 463188. Recombinant Hck-YEEI:Nef, Z-Lyte FRET kinase assay. 1,300 compounds, 28% hits. calls only at 10 µM. shares compounds with Hck-Nef inh;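 active = average inhibition of at least 50%, with Z-scores no higher than 3 in both the phospho-tyrosine peptide and fluorescence counterscreens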
Starred values were filed as active, the others as inactive; i = inactive; · = not tested or not shown; + = active, no number; [ ] = dose if it differs, or a comment.

SMILES	Hck-Nef inh	Mcl1 Bid PPI	14-3-3 Bad PPI	Mcl1 Noxa PPI	Bim-Mcl-1	Biofilm kill mix	others
O=C(Cn1nc(C(=O)O)c2ccccc2c1=O)Nc1nc(-c2ccccc2)cs1	52*	-10	2	8	·	15	Hck Nef conf=i
Cc1cc(NC(=O)c2ccc(S(=O)(=O)N3CCc4ccccc43)cc2)no1	52*	-56	-15	7	-1	10	Hck Nef conf=i
Nc1ccc([N+](=O)[O-])cc1C(=O)NNC(=O)c1ccco1	8	-23	7	4	·	16
CCOC(=O)C1CCN(C(=O)CCCCn2c(=O)[nH]c3ccccc3c2=O)CC1	-1	-6	1	-26	-2	·
Nc1ncnc(N2CCc3ccccc32)c1[N+](=O)[O-]	20	-9	-3	-7	-2	14
O=C(Nc1ccccc1C(=O)O)c1cccc(F)c1	6	·	·	·	·	·
O=c1c2c(nc3cc(-c4ccccc4Cl)[nH]n13)CCS2	27	-32	-10	34	0	6
CCOC(=O)c1ccc(Oc2nc(N(C)C)nc(N3CCOCC3)n2)cc1	20	-4	-11	4	-3	-1
O=C(NCc1ccco1)c1ccc2c(c1)N(Cc1ccc(Cl)cc1)CCS2	23	-98	-2	-31	·	14
Cc1ccc(S(=O)(=O)N2CCOCC(=O)NCCOCCNC(=O)COCC2)cc1	-6	-13	9	-7	-3	·
COc1cc(/C=C(\C#N)c2nc3ccccc3[nH]2)cc(Br)c1OCc1ccccc1	7	9	17	30	-3	12
COc1ccc(/C=N/Nc2nc(-c3ccc(C)cc3)c(NC(C)=O)s2)cc1	83*	-36	-12	50	·	27	Hck Nef conf=i
CCCCCCCN1C2=NCCCN2c2ccccc21	20	-13	-5	26	-2	6
C=CCn1c(SCC(=O)Nc2cc(NC(C)=O)ccc2OC)nnc1-c1ccccn1	0	-13	-5	21	0	·
CCOC(=O)c1ccc(Nc2nnc(C)c3ccccc23)cc1	21	-25	3	1	·	21
O=C(O)c1ccc2nc(-c3ccco3)c(-c3ccco3)nc2c1	52*	-10	22	80*	5	-2	Hck Nef conf=i
O=C(N=Nc1c(O)[nH]c2ccc([N+](=O)[O-])cc12)c1cc(-c2ccccc2Cl)nc2ccccc12	30	96*	94*[fluorescence artefact?]	77*	-4	25
Cc1cccc(-n2cnc(C(=O)N/N=C\c3ccc(Br)cc3)c2)n1	80*	30	49	-16	0	·	Hck Nef conf=i
CCNc1nc(NCC)nc(N/N=C/c2ccc(OC)cc2)n1	21	-16	2	-20	·	9
COc1ccc(Nc2nc(-c3ccc4c(c3)NC(=O)CO4)cs2)cc1	-2	-28	-5	29	-3	-3
Cc1cc(C)c2c(N)c3ccccc3nc2n1	53*	-6	-7	16	3	·	Hck Nef conf=i
CC1=N/C(=C/c2ccco2)C(=O)O1	58*	-96	38	27	-2	1	Hck Nef conf=i
CCN1/C(=C\C=C2\C(=O)N(C)C(=S)N2C)Sc2ccccc21	72*	-30	0	30	-4	16	Hck Nef conf=i
CCCc1ccc(/C=C2\C(=O)c3ccccc3C(O)=C2C(=O)OCC)cc1	-2	40	6	88*	-5	·
Cc1sc2ncnc(SCC(=O)Nc3nc(-c4ccc(F)c(F)c4)cs3)c2c1C	117*	-44	48	-10	-4	18	Hck Nef conf=i
SMILES	Hck-Nef inh	Mcl1 Bid PPI	14-3-3 Bad PPI	Mcl1 Noxa PPI	Bim-Mcl-1	Biofilm kill mix	others
Nc1c(Cl)ncnc1N/N=C/c1ccc(O)cc1	52*	-145	5	20	·	7	Hck Nef conf=i
CCOC(=O)Cc1csc(NC(=O)CCCCCN2C(=O)c3cccc4cccc(c34)C2=O)n1	-9	·	·	·	·	·
Clc1nn2cnnc2c2ccccc12	13	-3	-5	-14	-1	-1
O=C(N=Nc1c(O)[nH]c2ccc(Br)cc12)c1cc(-c2cccs2)nc2ccccc12	163*	75*	86*	68*	-2	12	Hck Nef conf=i
COc1cc(/C=N/NC(=O)c2cncc(Br)c2)ccc1OC(=O)c1ccc2c(c1)OCO2	1	-142	15	6	-1	·
N#Cc1c(NC(=O)c2cccc(S(=O)(=O)Nc3ccc(C(=O)O)cc3)c2)sc2c1CCCC2	2	1	6	77*	·	17
N#CCC(=O)N/N=C/c1coc2ccccc2c1=O	81*	-84	-1	5	·	19	Hck Nef conf=+
Oc1oc(-c2ccccc2)nc1/C=N/c1ccccn1	21	-53	-11	2	1	-8
O=C1CCC([N+](=O)[O-])C(c2cccc([N+](=O)[O-])c2)N1 (stereo not drawn)	-5	-13	45	1	-1	12
Cc1ccc(N/N=C/c2c(C)c(C#N)c(=O)n(C)c2O)cc1C	77*	-14	-15	36	0	-20	Hck Nef conf=i
O=C1CSc2ccc(C(=O)NCCC3=CCCCC3)cc2N1	1	4	-8	-1	-2	·
COc1ccc(/C=C2\C(=O)ON=C2c2cccc([N+](=O)[O-])c2)cc1	53*	-68	-5	47	-2	19	Hck Nef conf=i
O=C(N/N=C/c1c[nH]c2ccccc12)C1COc2ccccc2O1 (stereo not drawn)	4	3	82*[fluorescence artefact?]	4	-4	18
O=C(N/N=C/c1ccccc1C(=O)O)c1ccccc1Br	11	2	8	7	2	9
O=S(=O)(/N=C(/NNS(=O)(=O)c1ccccc1)c1ccccc1)c1ccccc1	18	-12	-1	10	-3	21
CCCCCn1c(NC(=O)c2ccco2)c(S(=O)(=O)c2ccc(C)cc2)c2nc3ccccc3nc21	56*	-2	11	30	-2	·
O=C(COC(=O)CN=C1NS(=O)(=O)c2ccccc21)Nc1ccccc1OC(F)F	-2	-19	-2	3	1	14
COc1cc(-c2ccc(Nc3ccccc3C(=O)O)c(OC)c2)ccc1Nc1ccccc1C(=O)O	94*	98*	97*	105*	·	12	Hck Nef conf=+
O=C(N/N=C/c1coc2ccccc2c1=O)c1ccccc1	87*	-33	-10	0	0	8	Hck Nef conf=i
CCCc1c(O)nc(SCC(=O)NCc2ccco2)[nH]c1=O	3	-33	66	-5	-2	12
O=c1cc(C(F)(F)F)[nH]c2ccccc12	50*	8	7	-1	·	10	Hck Nef conf=i
O=C(N/N=C/c1ccc([N+](=O)[O-])o1)c1cc2c(ccc3ccccc32)o1	30	88*	93*	38	3	27
COc1ccc(N2C(=O)C3CCCCC3C2=O)cc1NC(=O)c1ccccc1 (stereo not drawn)	23	-5	-14	-17	3	8

Screening results as filed in PubChem BioAssay.
